In publication PMC6800172 (The American journal of Chinese medicine, 2017):

How the values were obtained:
[1] = test system: human LNCaP/AR-Luc cells; assay: LNCaP/AR-Luc xenograft growth in SCID-NSG mice; format: in vivo; conditions: decursinol 4.5 mg/mouse/day gavage, 7 days per week, vs vehicle
Outline: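 Male SCID-NSG mice (n=20/group) received daily gavage in EPTG 3:6:1:20 (300 μL) starting 7 days before s.c. inoculation of 20,000 LNCaP/AR-Luc cells (1:1 Matrigel:serum-free medium, lower right flank). Caliper measurement twice weekly; volume = (L×W²)/2. Tumors weighed at necropsy. Only the 10 largest tumors per group were analyzed; mean ± SD.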

[2] = test system: human LNCaP/AR-Luc cells; assay: Lung metastasis of LNCaP/AR-Luc xenograft by ex vivo bioluminescence imaging; format: in vivo; conditions: SCID-NSG mice, decursinol 4.5 mg/mouse/day gavage; control 100% (10 out of 10)
[3] = Body weight and organ weight of tumor-bearing SCID-NSG mice; format: in vivo; conditions: decursinol 4.5 mg/mouse/day
[4] = test system: LNCaP/AR-luc xenograft tumor; assay: Histopathology of H&E stained xenograft tumor sections; format: in vivo, human; conditions: vs vehicle groups within each experiment
Outline: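 Tumors dissected at necropsy and fixed in neutral-buffered formalin. H&E-stained sections were examined for necrotic areas, hemorrhage and intravascular cancer-cell emboli.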

[5] = Plasma decursinol by HPLC at 3 h after the last dose in SCID-NSG mice; format: in vivo, mouse
Outline: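 Plasma was collected 3 h after the last daily gavage dose (4.5 mg/mouse in EPTG 3:6:1:20) from tumor-bearing male SCID-NSG mice. Plasma with chrysin internal standard was extracted twice with ethyl acetate, dried and reconstituted in methanol. HPLC used a C18 column at room temperature with a water/acetonitrile gradient (20–90% over 15 min, then 90% for 8 min) and diode-array detection at 330 nm.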

[6] = Stability of dosing preparation in EPTG excipient formula; format: physicochemical
[7] = Subchronic; format: in vivo, mouse; conditions: for Body Weight / Organ height (Mean ± SD) Brain / Organ height (Mean ± SD) Heart / Organ height (Mean ± SD) Kidney / Organ height (Mean ± SD) Liver / Organ height (Mean ± SD) Lung / Organ height (Mean ± SD) Prostate / Organ height (Mean ± SD) Spleen / Organ height (Mean ± SD) Testes: male CD-1 mice, N=6
Outline: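 24 male CD-1 mice (acclimated 2 weeks) were stratified by weight into 4 groups (N=6). They were gavaged daily, 7 days/week, for 4 weeks with 80, 120 or 160 mg/kg in EPTG 3:6:1:5, or 200 μL vehicle. Body weight was measured weekly, with the dose adjusted to it. At euthanasia organs were weighed, and plasma taken 3 h after the last dose was assayed by HPLC; […].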

[8] = Subchronic; format: in vivo, mouse; conditions: 4 weeks; for Plasma biochemistry (Mean ± SD) ALB / Plasma biochemistry (Mean ± SD) ALP / Plasma biochemistry (Mean ± SD) ALT / Plasma biochemistry (Mean ± SD) AST / Plasma biochemistry (Mean ± SD) Amy / Plasma biochemistry (Mean ± SD) BUN / Plasma biochemistry (Mean ± SD) Chol / Plasma biochemistry (Mean ± SD) Gluc / Plasma biochemistry (Mean ± SD) T.Bili: male CD-1 mice, N=6
Outline: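 After 4 weeks of daily gavage (80, 120 or 160 mg/kg in EPTG 3:6:1:5, or vehicle) in male CD-1 mice, heparinized blood was taken by cardiac puncture at euthanasia. Plasma ALT, AST, ALP, albumin, amylase, BUN, creatinine, glucose, cholesterol and total bilirubin were measured by a veterinary diagnostic laboratory.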

[9] = Single dose pharmacokinetic study in CD-1 mice; format: in vivo; conditions: male, CD-1, mouse, plasma, po, 120 mg/kg
Outline: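 Male CD-1 mice (7 weeks, ≥1 week on AIN-93M diet) were given a single gavage of 120 mg/kg (3 mg/25 g) in 0.2 mL EPTG 3:6:1:5. Groups of 5–7 were killed at 0.1, 0.25, 0.5, 1, 2, 3, 6, 12 and 24 h. Heparinized cardiac blood was spun at 5000 g for 5 min. Plasma was extracted with ethyl acetate and run on HPLC. AUC0–24h was calculated noncompartmentally; mean ± SEM.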

[10] = DOH-3: 3 mg per 25 g body weight (120 mg/kg) daily gavage, 4 weeks
[11] = DOH-4: 4 mg per 25 g body weight (160 mg/kg) daily gavage, 4 weeks
[12] = DOH-3: 3 mg per 25 g body weight (120 mg/kg) daily gavage
[13] = DOH-4: 4 mg per 25 g body weight (160 mg/kg) daily gavage

plasma decursinol level, decursinol dosing over equi-molar D/DA dosing ([5]; SCID-NSG mice, 3 hours after the last dose): 1.7 folds
concentration at 3 h ([5]; male, SCID-NSG, mouse, plasma, oral, 4.5 mg/mouse): 4100 ng/mL
time in uniformly dispersed state after dilution from stock concentrate ([6]; EPTG (3:6:1:20) formula): ≤ 20 min
time remaining as clear solution ([6]; new EPTG (3:6:1:5)): more than 1 hour
plasma decursinol level (3 h post last dose) ([7]; CD-1 mice, 80, 120, and 160 mg decursinol/kg daily gavage, 4 weeks, EPTG 3:6:1:5): increase in a dose-dependent manner
weights of liver, kidney, prostate, spleen, lung, heart, testes and brain ([7]; CD-1 mice, subchronic dosing 4 weeks, 80-160 mg/kg): did not affect
Organ height (Mean ± SD) Brain [7, 10]: 0.53 ± 0.03 g
Organ height (Mean ± SD) Heart [7, 10]: 0.19 ± 0.01 g
Organ height (Mean ± SD) Kidney [7, 10]: 0.59 ± 0.08 g
Organ height (Mean ± SD) Liver [7, 10]: 1.58 ± 0.14 g
Organ height (Mean ± SD) Lung [7, 10]: 0.20 ± 0.02 g
Organ height (Mean ± SD) Prostate [7, 10]: 0.10 ± 0.02 g
Organ height (Mean ± SD) Spleen [7, 10]: 0.09 ± 0.02 g
Organ height (Mean ± SD) Testes [7, 10]: 0.25 ± 0.03 g
Organ height (Mean ± SD) Brain [7, 11]: 0.53 ± 0.02 g
Organ height (Mean ± SD) Heart [7, 11]: 0.20 ± 0.01 g
Organ height (Mean ± SD) Kidney [7, 11]: 0.60 ± 0.08 g
Organ height (Mean ± SD) Liver [7, 11]: 1.54 ± 0.17 g
Organ height (Mean ± SD) Lung [7, 11]: 0.22 ± 0.01 g
Organ height (Mean ± SD) Prostate [7, 11]: 0.12 ± 0.02 g
Organ height (Mean ± SD) Spleen [7, 11]: 0.09 ± 0.02 g
Organ height (Mean ± SD) Testes [7, 11]: 0.24 ± 0.05 g
Plasma biochemistry (Mean ± SD) ALB [8, 12]: 2.7 ± 0.2 g/dL
Plasma biochemistry (Mean ± SD) ALP [8, 12]: 47.2 ± 14.6 U/L
Plasma biochemistry (Mean ± SD) Amy [8, 12]: 780.2 ± 70.1 U/L
Plasma biochemistry (Mean ± SD) BUN [8, 12]: 12.3 ± 2.5 mg/dL
Plasma biochemistry (Mean ± SD) Chol [8, 12]: 182.0 ± 38.8 mg/dL
Plasma biochemistry (Mean ± SD) Gluc [8, 12]: 367.3 ± 69.0 mg/dL
Plasma biochemistry (Mean ± SD) T.Bili [8, 12]: 0.27 ± 0.05 mg/dL
Plasma biochemistry (Mean ± SD) ALB [8, 13]: 2.3 ± 0.3 g/dL
Plasma biochemistry (Mean ± SD) ALP [8, 13]: 45.5 ± 9.1 U/L
Plasma biochemistry (Mean ± SD) Amy [8, 13]: 668.0 ± 117.1 U/L
Plasma biochemistry (Mean ± SD) BUN [8, 13]: 14.0 ± 2.2 mg/dL
Plasma biochemistry (Mean ± SD) Chol [8, 13]: 161.0 ± 20.5 mg/dL
Plasma biochemistry (Mean ± SD) Gluc [8, 13]: 408.3 ± 130.0 mg/dL
Plasma biochemistry (Mean ± SD) T.Bili [8, 13]: 0.32 ± 0.10 mg/dL
AUC(0-t) [9]: 193 µg·h/mL
SMILES: CC1(C)Oc2cc3oc(=O)ccc3cc2C[C@@H]1O [decursinol]
decreased LNCaP/AR-Luc xenograft tumor growth (top 10 tumors) [1]: 75%
lung metastasis rate [2]: 60%
weight of liver, kidney, testes and prostate at study termination ([3]; SCID-NSG mice, vs vehicle- or D/DA-treated mice): not statistically different
Body Weight ([3]; tumor-bearing SCID-NSG mice, noticeable at 7-8 weeks of treatment): progressive body weight disadvantage
necrosis extent in tumor sections [4]: did not noticeably differ
body weight change ([7]; CD-1 mice, daily gavage as high as 4 mg/25 g or 160 mg per kg, 4 weeks): did not cause body weight change
Body Weight [7, 10]: 35.97 ± 2.10 g
Body Weight [7, 11]: 35.38 ± 1.71 g
plasma biochemistry (ALP, AST, ALT, Amy, ALB, BUN, Gluc, Chol, T. Bili) ([8]; CD-1 mice, among the 4 groups): not statistically different
Plasma biochemistry (Mean ± SD) ALT [8, 12]: 34.3 ± 21.7 U/L
Plasma biochemistry (Mean ± SD) AST [8, 12]: 82.5 ± 29.6 U/L
Plasma biochemistry (Mean ± SD) ALT [8, 13]: 21.0 ± 7.6 U/L
Plasma biochemistry (Mean ± SD) AST [8, 13]: 72.3 ± 29.9 U/L
